In ChEMBL document CHEMBL2176949 (J Med Chem, 2012):

What was measured:
[1] = target: T1, Neuronal acetylcholine receptor; alpha3/beta4 (Homo sapiens, UniProt P30926+P32297); test: Agonist activity at human alpha3beta4 nAChR expressed in human SH-SY5Y cells assessed as increase in calcium flux by FLIPR; assay type: functional, cell-based
[2] = target: T1, Neuronal acetylcholine receptor; alpha3/beta4; test: Agonist activity at human alpha3beta4 nAChR expressed in human SH-SY5Y cells assessed as increase in calcium flux by FLIPR relative to 10 uM nicotine; assay type: functional, cell-based
[3] = target: T2, Neuronal acetylcholine receptor; alpha4/beta2 (Homo sapiens, UniProt P17787+P43681); test: Agonist activity at human alpha4beta2 nAChR low sensitivity form expressed in human SH-EP1 cells assessed as increase in calcium flux by FLIPR; assay type: functional, cell-based
T2 sequence (P17787 whole entry): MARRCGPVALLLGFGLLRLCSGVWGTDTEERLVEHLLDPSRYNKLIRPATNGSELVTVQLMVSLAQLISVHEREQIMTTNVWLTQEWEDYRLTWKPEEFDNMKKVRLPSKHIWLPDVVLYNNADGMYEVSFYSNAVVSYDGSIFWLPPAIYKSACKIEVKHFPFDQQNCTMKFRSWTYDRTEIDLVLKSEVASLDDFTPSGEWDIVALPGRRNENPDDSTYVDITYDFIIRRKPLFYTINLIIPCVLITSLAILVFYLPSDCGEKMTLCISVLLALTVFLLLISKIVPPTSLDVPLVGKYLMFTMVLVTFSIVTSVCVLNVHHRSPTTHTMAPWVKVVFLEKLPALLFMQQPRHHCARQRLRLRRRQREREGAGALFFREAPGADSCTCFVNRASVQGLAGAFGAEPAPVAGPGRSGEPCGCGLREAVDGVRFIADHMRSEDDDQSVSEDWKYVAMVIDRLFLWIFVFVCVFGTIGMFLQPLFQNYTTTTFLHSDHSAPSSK
T2 sequence (P43681 whole entry): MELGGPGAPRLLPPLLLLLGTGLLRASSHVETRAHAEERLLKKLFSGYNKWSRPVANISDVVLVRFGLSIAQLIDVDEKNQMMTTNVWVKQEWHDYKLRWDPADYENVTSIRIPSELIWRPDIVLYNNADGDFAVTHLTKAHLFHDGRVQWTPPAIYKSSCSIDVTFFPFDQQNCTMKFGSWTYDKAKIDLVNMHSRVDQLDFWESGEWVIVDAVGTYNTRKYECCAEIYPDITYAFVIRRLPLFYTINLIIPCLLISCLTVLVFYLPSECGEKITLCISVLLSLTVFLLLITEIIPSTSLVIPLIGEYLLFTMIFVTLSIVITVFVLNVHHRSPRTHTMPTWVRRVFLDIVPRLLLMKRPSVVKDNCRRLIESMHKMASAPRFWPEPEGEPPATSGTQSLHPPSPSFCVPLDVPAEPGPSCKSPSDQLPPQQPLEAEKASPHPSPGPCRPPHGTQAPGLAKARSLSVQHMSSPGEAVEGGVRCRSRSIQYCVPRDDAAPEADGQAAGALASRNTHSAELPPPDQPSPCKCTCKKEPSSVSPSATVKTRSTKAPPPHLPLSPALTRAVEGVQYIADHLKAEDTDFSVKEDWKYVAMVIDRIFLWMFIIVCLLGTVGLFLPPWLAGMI

[4] = target: T2, Neuronal acetylcholine receptor; alpha4/beta2; test: Agonist activity at human alpha4beta2 nAChR low sensitivity form expressed in human SH-EP1 cells assessed as increase in calcium flux by FLIPR relative to 10 uM nicotine; assay type: functional, cell-based
[5] = target: T2, Neuronal acetylcholine receptor; alpha4/beta2; test: Agonist activity at human alpha4beta2 nAChR high sensitivity form expressed in human SH-EP1 cells assessed as increase in calcium flux by FLIPR; assay type: functional, cell-based
[6] = target: T2, Neuronal acetylcholine receptor; alpha4/beta2; test: Agonist activity at human alpha4beta2 nAChR high sensitivity form expressed in human SH-EP1 cells assessed as increase in calcium flux by FLIPR relative to 10 uM nicotine; assay type: functional, cell-based
[7] = target: T1, Neuronal acetylcholine receptor; alpha3/beta4; test: Displacement of [3H]epibatidine from human alpha3beta4 nAChR expressed in human SH-SY5Y cells; assay type: cell-based
In short: (§1)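 Binding to membranes from the cell lines: homogenised in PBS pH 7.4, spun at 40000g for 20 min at 4 °C, then incubated 2 h on ice in PBS with competitor (0.001 nM to 100 μM) and radioligand. Filters washed in ice-cold PBS and counted by scintillation. IC50 from nonlinear regression; Ki by Cheng-Prusoff. Minimum of three assays, ± SEM.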

[8] = target: Neuronal acetylcholine receptor subunit alpha-7 (Homo sapiens, UniProt P36544); test: Displacement of [3H]epibatidine from human alpha7 nAChR expressed in human HEK/RIC3 cells; assay type: cell-based; in short: as §1
Chain of Neuronal acetylcholine receptor subunit alpha-7 (P36544 whole entry): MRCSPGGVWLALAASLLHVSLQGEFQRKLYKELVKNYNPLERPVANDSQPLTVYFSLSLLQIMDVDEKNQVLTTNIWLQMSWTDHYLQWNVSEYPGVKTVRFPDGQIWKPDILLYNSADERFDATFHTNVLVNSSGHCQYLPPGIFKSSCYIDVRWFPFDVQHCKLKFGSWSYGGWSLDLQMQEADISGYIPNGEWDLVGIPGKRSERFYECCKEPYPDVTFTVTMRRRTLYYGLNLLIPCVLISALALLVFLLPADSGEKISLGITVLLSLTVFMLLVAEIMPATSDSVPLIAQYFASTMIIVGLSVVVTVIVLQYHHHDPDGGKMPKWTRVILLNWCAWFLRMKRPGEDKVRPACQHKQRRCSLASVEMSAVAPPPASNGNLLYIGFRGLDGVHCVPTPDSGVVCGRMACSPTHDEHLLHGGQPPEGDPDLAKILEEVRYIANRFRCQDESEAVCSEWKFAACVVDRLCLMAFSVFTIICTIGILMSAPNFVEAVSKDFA

[9] = target: T2, Neuronal acetylcholine receptor; alpha4/beta2; test: Displacement of [3H]nicotine from human alpha4beta2 nAChR expressed in human SH-EP1 cells; assay type: cell-based; in short: as §1

T1 sequence (P30926 whole entry): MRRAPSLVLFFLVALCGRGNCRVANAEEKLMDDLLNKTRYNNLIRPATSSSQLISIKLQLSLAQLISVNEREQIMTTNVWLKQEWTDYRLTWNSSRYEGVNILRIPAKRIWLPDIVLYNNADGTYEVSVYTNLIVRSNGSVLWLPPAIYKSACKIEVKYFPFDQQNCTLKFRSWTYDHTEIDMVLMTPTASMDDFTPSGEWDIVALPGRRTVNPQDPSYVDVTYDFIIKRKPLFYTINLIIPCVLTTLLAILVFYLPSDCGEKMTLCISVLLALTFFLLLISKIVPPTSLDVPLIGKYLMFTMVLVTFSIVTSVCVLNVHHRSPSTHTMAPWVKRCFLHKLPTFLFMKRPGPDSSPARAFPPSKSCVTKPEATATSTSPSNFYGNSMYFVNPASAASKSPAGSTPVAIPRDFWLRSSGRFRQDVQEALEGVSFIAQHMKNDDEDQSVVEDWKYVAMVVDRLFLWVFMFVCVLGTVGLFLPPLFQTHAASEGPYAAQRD
T1 sequence (P32297 whole entry): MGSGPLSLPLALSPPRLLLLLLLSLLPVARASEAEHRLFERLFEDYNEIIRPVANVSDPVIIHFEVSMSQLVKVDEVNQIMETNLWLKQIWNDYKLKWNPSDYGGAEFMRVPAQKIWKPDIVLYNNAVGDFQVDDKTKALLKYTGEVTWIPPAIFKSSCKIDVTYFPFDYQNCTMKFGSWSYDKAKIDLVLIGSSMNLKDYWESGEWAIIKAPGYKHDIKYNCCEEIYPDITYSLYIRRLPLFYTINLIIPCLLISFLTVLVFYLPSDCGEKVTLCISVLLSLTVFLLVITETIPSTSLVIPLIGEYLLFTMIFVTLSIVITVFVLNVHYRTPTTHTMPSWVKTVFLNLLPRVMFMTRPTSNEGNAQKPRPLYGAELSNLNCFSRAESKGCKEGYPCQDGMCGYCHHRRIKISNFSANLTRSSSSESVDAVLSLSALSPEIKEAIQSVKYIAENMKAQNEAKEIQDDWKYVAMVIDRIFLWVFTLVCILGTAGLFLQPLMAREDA

Compound | EC50 [1] [µM] | %max [2] [%] | EC50 [3] [µM] | %max [4] [%] | EC50 [5] [µM] | %max [6] [%] | Ki [7] [µM] | Ki [8] [µM] | Ki [9] [µM]
COc1ccc(C2=CC3CC(C2)CN(C)C3)cn1 (stereo not given) | 1.89 | 61 | > 10 | 20 | 3.46 | 91 | > 10 | > 10 | 0.797
C1=C(c2cncnc2)CC2CNCC1C2 (stereo not given) | 0.198 | 147 | 0.162 | 145 | 0.24 | 116 | 0.058 | 0.019 | 0.0002
Fc1cncc(C2=C[C@H]3CNC[C@@H](C2)C3)c1 | 0.155 | 140 | 0.05 | 119 | 0.029 | 100 | 0.0083 | 0.0033 | 0.0002
N#Cc1cncc(C2=C[C@H]3CNC[C@@H](C2)C3)c1 | 0.355 | 136 | 4.19 | 88 | 0.256 | 95 | 0.015 | 0.073 | 0.0003
COc1cncc(C2=CC3CNCC(C2)C3)c1 (stereo not given) | 0.105 | 145 | 0.053 | 100 | 0.049 | 72 | 0.0143 | 0.0046 | 0.0003
Clc1ccncc1C1=CC2CNCC(C1)C2 (stereo not given) | 0.377 | 105 | > 10 | 12.8 | 2 | 46 | 0.128 | 0.033 | 0.003
Fc1cncc(C2=C[C@@H]3CNC[C@H](C2)C3)c1 | 0.111 | 153 | 0.036 | 120 | 0.034 | 112 | 0.0054 | 0.0016 | 0.0002
Fc1ccc(C2=CC3CNCC(C2)C3)cn1 (stereo not given) | 0.099 | 140 | 0.085 | 136 | 0.085 | 104 | 0.028 | 0.02 | 0.0004
CN1CC2C=C(c3ccc(F)nc3)CC(C2)C1 (stereo not given) | > 10 | 25 | > 10 | 9.4 | > 10 | 22 | 1.3 | 1.3 | 0.018
CN1CC2C=C(c3cncc(Oc4ccccc4)c3)CC(C2)C1 (stereo not given) | 0.1 | 103 | > 10 | 9.5 | 0.183 | 42 | 0.0082 | 0.017 | 0.0013
Cc1ccc(C2=CC3CNCC(C2)C3)cn1 (stereo not given) | 0.093 | 149 | 0.079 | 112 | 0.075 | 107 | 0.025 | 0.08 | 0.0003
COc1cncc(C2=CC3CC(C2)CN(C)C3)c1 (stereo not given) | 3.64 | 27 | 5.13 | 15 | 2.66 | 19 | 0.596 | 0.605 | 0.0006
C1=C(c2ccc(-c3ccccc3)nc2)CC2CNCC1C2 (stereo not given) | 10.9 | 17 | 9.66 | 18 | > 10 | 19 | 0.507 | 0.59 | 0.105
N#Cc1cncc(C2=C[C@@H]3CNC[C@H](C2)C3)c1 | 0.447 | 144 | 0.343 | 89 | 0.107 | 92 | 0.017 | 0.079 | 0.0003
C1=C(c2cncc(-c3ccccc3)c2)CC2CNCC1C2 (stereo not given) | 0.181 | 61 | > 10 | 5.3 | 0.085 | 33 | 0.017 | 3.22 | 0.0008
